Legend:
rat EP4 receptor [1] = molecular target: T1, rat EP4 receptor (Rattus norvegicus, UniProt P43114); experiment: CRE-regulated SEAP reporter; type: cell-based
rat BMCs [2] = experiment: ALP enzyme activity in total rat bone marrow cell culture, day 9; type: cell-based; conditions: for change in ALP activity over vehicle treated cultures: doses ranging from 1 pM to 10 μM, once at plating
In short: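 Unfractionated BMCs from tibiae and femora of young or old female or male Sprague-Dawley rats, extruded into MEMα with 10% FCS and 50 μg/mL gentamicin, triturated and filtered. Plated at 1.8 × 10^5 cells/cm2 and dosed once at plating from 1000x ethanol stocks. Dex (10 nM final) added day 4. Day 9 lysis (Tris pH 8.4, ZnCl2, MgCl2, Triton X-100); pNPP, 405 nm; n = 8 wells; EC50 by non-linear regression.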

rat EP4 receptor [3] = molecular target: T1, rat EP4 receptor; experiment: cAMP production, rat EP4 receptor expressed in HEK293T cells; type: cell-based; conditions: read-out: rat EP4 receptor cAMP levels EC50; mean ± SEM
rat EP2 receptor [4] = molecular target: T2, rat EP2 receptor (Rattus norvegicus, UniProt Q62928); experiment: cAMP production, rat EP2 receptor expressed in HEK293T cells; type: cell-based
T2 sequence (Q62928 whole entry): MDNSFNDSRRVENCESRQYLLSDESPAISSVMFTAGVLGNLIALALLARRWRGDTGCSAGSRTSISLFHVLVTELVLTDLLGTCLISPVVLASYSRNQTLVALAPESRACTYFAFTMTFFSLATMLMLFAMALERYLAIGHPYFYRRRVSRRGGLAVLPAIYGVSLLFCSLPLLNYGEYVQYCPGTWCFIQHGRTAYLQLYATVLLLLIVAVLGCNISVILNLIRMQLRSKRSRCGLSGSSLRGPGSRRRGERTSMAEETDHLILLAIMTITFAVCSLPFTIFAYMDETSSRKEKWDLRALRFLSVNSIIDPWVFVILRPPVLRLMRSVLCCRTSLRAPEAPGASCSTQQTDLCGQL

rat EP2 receptor [5] = molecular target: T2, rat EP2 receptor; experiment: CRE-regulated SEAP reporter; type: cell-based
rat BMCs [6] = experiment: Total adherent cell number in BMC cultures; type: cell-based; conditions: 1μM, days 5, 6, or 7, versus vehicle
rat BMCs [7] = experiment: Adipogenesis assay, Oil Red O staining in BMC cultures; type: cell-based; conditions: 1μM, insulin and dexamethasone, day 12, versus vehicle
rat BMCs [8] = experiment: ALP-positive colony area in BMC cultures; type: cell-based; conditions: 1μM, day 9, compared to vehicle
rat BMCs [9] = experiment: Osteoclastogenesis assay, TRAP-positive cells in BMC cultures; type: cell-based; conditions: for number of TRAP positive cells in the absence of exogenous M-CSF and RANKL: data not shown; for number of TRAP-positive cells: various doses, in the presence of 16 ng/mL RANKL and 16 ng/mL M-CSF, versus vehicle
rat BMCs [10] = experiment: Bone phenotype marker gene expression in BMCs; type: cell-based; conditions: 1μM once at plating
In short: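 BMCs from young female rats dosed once at plating with 1μM test compound or 0.1% ethanol. Dex (10 nM final) added day 4. From day 7, fed every 3 days with medium containing ascorbic acid 100 μg/mL, dex 10 nM and βGP 10 mM. On set days, total RNA taken (n = 3 per time point), quantified at 260 nm, reverse transcribed, and analysed by SYBR Green qPCR.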

cells = experiment: Overt toxicity in cells; type: cell-based; conditions: except at a very high dose
Half-life in rat blood = type: in vitro ADME; conditions: 1 μM, 37°C
In short: (§1)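 Test compound at 1 μM in rat blood or plasma, 37°C, sampled at 0, 30, 60, 90 and 120 min. Quenched with acetonitrile, centrifuged, analyte peak areas read by HPLC-MS/MS.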

[11] = In vivo pharmacokinetics after intravenous dosing in rats; conditions: intravenous 0.5 mg/kg, male Sprague-Dawley rats
In short: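 Single intravenous dose of 0.5 mg/kg in 3 male Sprague-Dawley rats. Blood sampled up to 24 h post-dose; plasma levels measured by LC-MS/MS. Parameters calculated from the plasma concentration–time course by non-compartmental analysis.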

rat BMCs [12] = experiment: Mineralization of BMC cultures; type: cell-based; conditions: 1μM, day 21, compared to vehicle
In short: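 Rat BMCs dosed at plating with 1μM test compound or 0.1% ethanol vehicle (n = 4 or 6 wells); in the short-exposure arm, 30 or 60 min suspension exposure. Dex added day 4; from day 7, osteogenic medium (ascorbic acid, dex, βGP) every 3 days. Day 21: fixed in 2% paraformaldehyde, stained with 5% AgNO3 plus UV, von Kossa-positive area per well quantified by imaging.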

[13] = test system: non-EP prostanoids receptors (DP, FP, IP and TP); conditions: tested at 10 μM; ref Barrett et al., 2019; cited from earlier work
[14] = Protein binding in rat plasma by equilibrium dialysis; type: in vitro ADME; conditions: 10 μM, equilibrium dialysis 4 hours 37°C
Half-life in rat plasma = type: in vitro ADME; conditions: 1 μM, 37°C
In short: as §1

[15] = in vitro safety test; ref Barrett et al., 2019; cited from earlier work
bacterial = conditions: in vitro safety test; ref Barrett et al., 2019; cited from earlier work
[16] = Chemical stability of KMN-159; type: physicochemical
[17] = in vitro safety test; ref Barrett et al., 2019; cited from earlier work; remark: listed apart in the source
cytochrome P450 = conditions: in vitro safety test; ref Barrett et al., 2019; cited from earlier work
human EP3 = conditions: read-out: human EP3 binding Ki; ref Barrett et al., 2019; cited from earlier work
human EP4 = human EP4 (Homo sapiens, UniProt P35408); conditions: read-out: human EP4 binding Ki; ref Barrett et al., 2019; cited from earlier work
human EP4, sequence (P35408 whole entry): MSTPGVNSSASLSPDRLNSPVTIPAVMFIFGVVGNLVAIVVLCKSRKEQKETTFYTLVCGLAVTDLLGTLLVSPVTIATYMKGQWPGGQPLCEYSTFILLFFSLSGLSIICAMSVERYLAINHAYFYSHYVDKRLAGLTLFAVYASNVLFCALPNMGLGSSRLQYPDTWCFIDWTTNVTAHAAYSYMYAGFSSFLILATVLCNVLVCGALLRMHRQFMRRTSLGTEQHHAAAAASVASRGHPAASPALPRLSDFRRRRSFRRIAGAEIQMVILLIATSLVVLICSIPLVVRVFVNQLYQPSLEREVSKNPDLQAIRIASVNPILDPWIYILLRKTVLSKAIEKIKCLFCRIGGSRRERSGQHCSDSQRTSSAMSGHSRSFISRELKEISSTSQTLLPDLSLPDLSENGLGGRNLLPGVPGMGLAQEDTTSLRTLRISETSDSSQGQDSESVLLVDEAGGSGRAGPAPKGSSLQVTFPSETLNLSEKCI

[18] = Half-life and intrinsic clearance in rat hepatocytes; type: in vitro ADME
In short: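 Incubated at 37°C with 0.7 million viable rat hepatocytes/mL, sampled at 0, 30, 60, 90 and 120 min. Each sample quenched with acetonitrile and centrifuged; analyte peak areas measured by HPLC-MS/MS to derive half-life and intrinsic clearance.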

[19] = read-out: rat EP4 receptor CREB activation EC50, CRE-SEAP reporter, mean ± SEM

T1 sequence (P43114 whole entry): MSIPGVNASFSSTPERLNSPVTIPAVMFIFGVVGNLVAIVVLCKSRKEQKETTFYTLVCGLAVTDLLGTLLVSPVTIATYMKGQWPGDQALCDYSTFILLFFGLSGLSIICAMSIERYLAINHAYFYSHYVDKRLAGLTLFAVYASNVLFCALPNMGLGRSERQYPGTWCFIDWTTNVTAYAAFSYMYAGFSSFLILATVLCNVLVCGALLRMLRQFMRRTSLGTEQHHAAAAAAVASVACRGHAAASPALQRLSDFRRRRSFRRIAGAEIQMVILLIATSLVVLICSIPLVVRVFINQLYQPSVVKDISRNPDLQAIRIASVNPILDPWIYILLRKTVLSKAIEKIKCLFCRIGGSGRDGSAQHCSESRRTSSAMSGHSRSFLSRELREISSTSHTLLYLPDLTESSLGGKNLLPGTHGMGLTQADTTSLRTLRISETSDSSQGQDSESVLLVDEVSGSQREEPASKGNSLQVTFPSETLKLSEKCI

What does the source list for `CCC#CC[C@H](C)[C@H](O)/C=C/[C@H]1CCC(=O)N1CCCCCCC(=O)O` [KMN-80]?
EC50 (rat EP4 receptor [1]; [19]): 0.17 ± 0.014 nM; potency in the BMC ALP assay compared with parent compound 11-deoxy-8-aza-PGE1 (rat BMCs [2]; young female rat BMCs): unchanged from the parent compound; EC50 (rat EP4 receptor [3]): 2.6 ± 0.31 nM

Which EC50 (rat EP4 receptor [1]; [19]) does the source give for `CCCCCC(O)C=CC1CCC(=O)N1CCCCCCC(=O)O` (stereo not shown) [11-deoxy-8-aza-PGE1, reference compound] here?
The EC50 was 0.16 ± 0.049 nM.

And the EC50 (rat EP4 receptor [3])?
Its EC50 is 2.6 ± 0.62 nM.

With `CCCCC[C@H](O)/C=C/[C@H]1[C@H](O)CC(=O)[C@@H]1CCCCCCC(=O)O` [PGE1, prostaglandin E1] as the compound, how does the EC50 (rat EP2 receptor [4]) read?
The EC50 was 79.5 ± 9.1 nM.

And the EC50 (rat EP2 receptor [5])?
Its EC50 is 4.5 ± 0.46 nM.

What does the source list for `CCCCC[C@H](O)/C=C/[C@H]1CCC(=O)[C@@H]1CCCCCCC(=O)O` [11-deoxy-PGE1, reference compound]?
EC50 (rat EP4 receptor [1]; [19]): 0.06 ± 0.012 nM; EC50 (rat EP4 receptor [3]): 1.3 ± 0.24 nM

For `CCCC1([C@H](O)C/C=C/[C@H]2[C@H](O)CC(=O)[C@@H]2CCCCCCC(=O)OC)CCC1` [butaprost, reference compound], which “change in ALP activity over vehicle treated cultures” value (rat BMCs [2]) is on record?
The value was “no change in ALP activity”.

With `CS(=O)(=O)NC(=O)CCC/C=C\C[C@H]1C(=O)C[C@@H](O)[C@@H]1/C=C/[C@@H](O)COc1ccccc1` [sulprostone, reference compound] as the compound, how does the “change in ALP activity over vehicle treated cultures” value (rat BMCs [2]) read?
The value was “no change in ALP activity”.

Which EC50 (rat EP4 receptor [1]; [19]) does the source give for `CCCCC[C@H](O)/C=C/[C@H]1CC(F)(F)C(=O)N1CCCCCCC(=O)O` [KMN-165] here?
Its EC50 is 0.03 ± 0.007 nM.

What about the EC50 (rat EP4 receptor [3]) of the same compound?
The EC50 was 0.3 ± 0.025 nM.

For `CCCCC[C@H](O)/C=C/[C@H]1[C@H](O)CC(=O)[C@@H]1C/C=C\CCCC(=O)O` [PGE2, prostaglandin E2, reference compound], which EC50 (rat EP4 receptor [1]) is on record?
The EC50 was 0.03 ± 0.002 nM.

What about the total cell number (rat BMCs [6]) of the same compound?
The total cell number was “no significant differences”.

What about the “Oil Red O staining (adipocyte formation)” value (rat BMCs [7]) of the same compound?
Its value is “no significant change”.

And the ALP positive area (rat BMCs [8])?
The ALP positive area was “increase the ALP positive area”.

What about the “number of TRAP positive cells in the absence of exogenous M-CSF and RANKL” value (rat BMCs [9]) of the same compound?
The value was “none was observed”.

What about the “number of TRAP-positive cells” value (rat BMCs [9]) of the same compound?
Its value is “significantly increased numbers of TRAP-positive cells”.

For `CCCCC[C@H](O)/C=C/[C@H]1CCC(=O)[C@@H]1C/C=C\CCCC(=O)O` [11-deoxy-PGE2, reference compound], which EC50 (rat EP4 receptor [3]) is on record?
The EC50 was 1.1 ± 0.16 nM.

What does the source list for `CCC#CC[C@H](C)[C@H](O)/C=C/[C@H]1CC(F)(F)C(=O)N1CCCCCCC(=O)O` [KMN-159]?
RANKL expression (rat BMCs [10]; all timepoints tested, versus vehicle): significantly increased expression; Runx2 mRNA increase in expression (rat BMCs [10]; day 5): ~ 2 x; Runx2 expression (rat BMCs [10]; days 19 and 25, versus vehicle): significantly increased; osteocalcin gene expression (rat BMCs [10]; later days, versus vehicle): increased with both, time in culture and KMN-159 treatment; ALP mRNA expression (rat BMCs [10]; versus vehicle): increased; OPG expression (rat BMCs [10]; versus vehicle): either unchanged or decreased; collagen type IαI expression (rat BMCs [10]; versus vehicle): further increased; overt toxicity in cells (cells): no overt toxicity; EC50 (rat EP4 receptor [1]; [19]): 0.03 ± 0.003 nM; half life - blood (Half-life in rat blood): >2 h; total cell number (rat BMCs [6]): no significant differences; increase in ALP activity compared to vehicle treated cells (rat BMCs [2]; 1μM, 10 minutes exposure then compound removed, ALP day 9): approximately 3 fold; induction of ALP as percent of the maximum reached between 30 and 60 minutes of exposure (rat BMCs [2]; 1μM, 10 minutes exposure, ALP measured 9 days later): approximately 75%; increase in potency in the BMCs compared to 11-deoxy-8-aza-PGE1 (rat BMCs [2]; young female rat BMCs, ALP EC50): approximately 40 fold; area under the curve (extrapolated to infinity) [11]: 0.0218 ± 0.00555 µg·h/mL; in vivo clearance rate [11]: 0.0239 ± 0.00595 L/h/kg; mean residence time last [11]: 8.3 ± 1.0 min; steady state volume of distribution [11]: 3.41 ± 1.15 L/kg; clearance ([11]; Table 3): 23.9 ± 5.95 L/h/kg; Oil Red O staining (adipocyte formation) (rat BMCs [7]): no significant change; ALP positive area (rat BMCs [8]): increase the ALP positive area; mineralized area detected by von Kossa staining (rat BMCs [12]): increase in mineralized area; binding to the non-EP prostanoids receptors [13]: no detectable binding; protein binding [14]: 53.8 ± 3.5%; half life - plasma (Half-life in rat plasma): >2 h; Ames fluctuation [15]: negative; bacterial cytotoxicity (bacterial): negative; EC50 (rat EP4 receptor [3]): 0.5 ± 0.08 nM; recovery ([16]; in aqueous solution and upon sterilization by autoclaving or gamma irradiation, data not shown): higher than 90%; degradation of crystalline solid ([16]; storage at room temperature for over two years): no measurable degradation; micronucleus formation [17]: negative; cytochrome P450 inhibition (cytochrome P450): negative; number of TRAP positive cells in the absence of exogenous M-CSF and RANKL (rat BMCs [9]): none was observed; number of TRAP-positive cells (rat BMCs [9]): significantly increased numbers of TRAP-positive cells; Ki (human EP3): 258 nM; Ki (human EP4): 0.38 nM; intrinsic clearance - hepatocytes [18]: <8.2 μL/min/10^6 cells; half life - hepatocytes ([18]; 0.7 million viable cells/mL, 37°C): >2 h

From paper PMC7416767 (Gene, 2020)
